# Activity calls are given as the source filed them. No cut-off for these calls is given here.
# What was measured:
# RAW264.7 [1] = assay: Cytotoxicity against LPS-stimulated mouse RAW264.7 cells at 20 uM pretreated for 1 hr followed by LPS stimulation and measured after 24 hrs by MTT assay; details: raw264.7, 24 h
# Mus musculus [2] = assay: Antiinflammatory activity in C57/BL6 mouse ALI model assessed as reduction in LPS-induced pulmonary edema by measuring lung wet/dry weight ratio at 10 to 20 mg/kg, ip pretreated for 30 mins followed by LPS challenge and measured after 48 hrs; format: functional, organism-based
# How it was run: (§1)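 Male C57BL/6 mice, 18~22 g, acclimatized one week; 40 randomly split into control, LPS, and two LPS groups pretreated i.p. (10 or 20 mg/kg) 30 min before LPS (methods: 20 mg/kg tail vein; legend: 5 mg/kg intratracheal). Saline i.p. to controls. Sacrificed 48 h after LPS; read-outs lung MPO, body weight, upper right lobe wet/dry ratio (dried at 60 °C until constant), H&E on paraformaldehyde-fixed paraffin sections.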
# RAW264.7 [3] = assay: Antiinflammatory activity in mouse RAW264.7 cells assessed as inhibition of LPS-induced NO production at 10 uM pretreated for 1 hr followed by LPS stimulation and measured after 24 hrs by Griess reagent based assay; format: functional, cell-based
# How it was run: (§2)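 RAW264.7 in DMEM/10% FBS with penicillin-streptomycin, 37 °C, 5% CO2; seeded 6×10^4 cells/well, grown 24 h, pretreated 1 h with test agent (10 µM screen; 10, 5, 2.5, 1.25, 0.625 µM for concentration series), then LPS 0.5 µg/mL for 24 h. Supernatant nitrite measured with Griess reagent.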
# RAW264.7 [4] = assay: Antiinflammatory activity in mouse RAW264.7 cells assessed as reduction in LPS-induced NO production pretreated for 1 hr followed by LPS stimulation and measured after 24 hrs by Griess reagent based assay; format: functional, cell-based
# How it was run: as §2
# RAW264.7 [5] = assay: Antiinflammatory activity in mouse RAW264.7 cells assessed as reduction in LPS-induced IL-6 production pretreated for 1 hr followed by LPS stimulation and measured after 24 hrs by ELISA; format: functional, cell-based
# How it was run: (§3)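 RAW264.7 seeded 6×10^4 cells/well, cultured 24 h; 1 h pretreatment at 10, 5, 2.5, 1.25 or 0.625 µM, then LPS 0.5 µg/mL for 24 h. IL-6 and TNF-α in conditioned medium quantified by ELISA.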
# RAW264.7 [6] = assay: Antiinflammatory activity in mouse RAW264.7 cells assessed as reduction in LPS-induced TNF alpha production pretreated for 1 hr followed by LPS stimulation and measured after 24 hrs by ELISA; format: functional, cell-based
# How it was run: as §3
# RAW264.7 [7] = assay: Antiinflammatory activity in mouse RAW264.7 cells assessed as reduction in LPS-induced iNOS protein expression pretreated for 1 hr followed by LPS stimulation and measured after 24 hrs by Western blot analysis; format: functional, cell-based
# How it was run: (§4)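 Western blot in RAW264.7: 1 h pretreatment at 0.5–2 µM, LPS 0.5 µg/mL for 24 h; lysis in RIPA with PMSF and phosphatase inhibitors on ice 30 min, 12% SDS-PAGE, PVDF, primary antibodies overnight at 4 °C, HRP secondary 1:5000 1 h at room temperature; iNOS and COX-2 against β-actin; three separate experiments.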
# RAW264.7 [8] = assay: Antiinflammatory activity in mouse RAW264.7 cells assessed as reduction in LPS-induced COX2 protein expression pretreated for 1 hr followed by LPS stimulation and measured after 24 hrs by Western blot analysis; format: functional, cell-based
# How it was run: as §4
# RAW264.7 [9] = assay: Antiinflammatory activity in mouse RAW264.7 cells assessed as reduction in LPS-induced TLR4 protein expression pretreated for 1 hr followed by LPS stimulation and measured after 30 mins by Western blot analysis; format: functional, cell-based
# RAW264.7 [10] = assay: Inhibition of LPS-induced JNK phosphorylation in mouse RAW264.7 cells pretreated for 1 hr followed by LPS stimulation by Western blot analysis; format: cell-based
# How it was run: (§5)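 RAW264.7 seeded 3×10^5 cells/well, 24 h; pretreated 1 h at 0.5, 1 or 2 µM, then LPS 0.5 µg/mL for 30 min. RIPA lysates (PMSF, phosphatase inhibitors) on 12% SDS-PAGE, PVDF; primary antibodies overnight 4 °C, HRP secondary 1:5000. Probed phospho/total ERK, JNK, p38, p-IκB, IκB, p-p65, p65, β-actin; three independent experiments.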
# RAW264.7 [11] = assay: Effect on total ERK expression level in LPS-induced mouse RAW264.7 cells pretreated for 1 hr followed by LPS stimulation and measured after 30 mins by Western blot analysis; format: ADME, cell-based; details: raw264.7, 0.5 h
# How it was run: as §5
# RAW264.7 [12] = assay: Effect on total p38 expression level in LPS-induced mouse RAW264.7 cells pretreated for 1 hr followed by LPS stimulation and measured after 30 mins by Western blot analysis; format: ADME, cell-based; details: raw264.7, 0.5 h
# How it was run: as §5
# RAW264.7 [13] = assay: Effect on total JNK protein expression level in LPS-induced mouse RAW264.7 cells pretreated for 1 hr followed by LPS stimulation and measured after 30 mins by Western blot analysis; format: ADME, cell-based; details: raw264.7, 0.5 h
# How it was run: as §5
# RAW264.7 [14] = assay: Inhibition of LPS-stimulated NFkappaB activation in mouse RAW264.7 cells assessed as reduction in IkappaB phosphorylation at 0.5 to 2 uM pretreated for 1 hr followed by LPS stimulation and measured after 30 mins by Western blot analysis; format: cell-based
# How it was run: as §5
# RAW264.7 [15] = assay: Inhibition of LPS-stimulated NFkappaB activation in mouse RAW264.7 cells assessed as reduction in LPS-induced IkappaB degradation at 0.5 to 2 uM pretreated for 1 hr followed by LPS stimulation and measured after 30 mins by Western blot analysis; format: cell-based
# How it was run: as §5
# Mus musculus [16] = assay: Antiinflammatory activity in C57/BL6 mouse ALI model assessed as reduction in LPS-induced MPO level in lungs tissue at 10 to 20 mg/kg, ip pretreated for 30 mins followed by LPS challenge and measured after 48 hrs; format: functional, organism-based
# How it was run: as §1
# Mus musculus [17] = assay: Effect on LPS-induced body weight loss in C57/BL6 mouse at 10 to 20 mg/kg, ip pretreated for 30 mins followed by LPS challenge; format: functional, organism-based
# How it was run: as §1
# Mus musculus [18] = assay: Protection against LPS-induced acute lung injury in C57/BL6 mouse assessed as survival rate at 10 to 20 mg/kg, ip pretreated for 30 mins followed by LPS challenge and measured at 24 hrs (reference value: 60%); format: functional
# Mus musculus [19] = assay: Protection against LPS-induced acute lung injury in C57/BL6 mouse assessed as survival rate at 20 mg/kg, ip pretreated for 30 mins followed by LPS challenge and measured after 48 hrs (reference value: 10%); format: functional
# Mus musculus [20] = assay: Antiinflammatory activity in C57/BL6 mouse ALI model assessed as reduction in LPS-induced pro-inflammatory alterations at 10 to 20 mg/kg, ip pretreated for 30 mins followed by LPS challenge and measured after 48 hrs by H and E staining based histopathological analysis; format: functional, organism-based
# How it was run: as §1
# Mus musculus [21] = assay: Antiinflammatory activity in C57/BL6 mouse ALI model assessed as reduction in LPS-induced alveolar hemorrhage at 10 to 20 mg/kg, ip pretreated for 30 mins followed by LPS challenge and measured after 48 hrs by H and E staining based histopathological analysis; format: functional, organism-based
# How it was run: as §1
# Mus musculus [22] = assay: Antiinflammatory activity in C57/BL6 mouse ALI model assessed as reduction in LPS-induced lung edema at 10 to 20 mg/kg, ip pretreated for 30 mins followed by LPS challenge and measured after 48 hrs by H and E staining based histopathological analysis; format: functional, organism-based
# How it was run: as §1
# Mus musculus [23] = assay: Antiinflammatory activity in C57/BL6 mouse ALI model assessed as reduction in LPS-induced inflammatory cell infiltration at 10 to 20 mg/kg, ip pretreated for 30 mins followed by LPS challenge and measured after 48 hrs by H and E staining based histopathological analysis; format: functional, organism-based
# How it was run: as §1
# Mus musculus [24] = assay: Antiinflammatory activity in C57/BL6 mouse ALI model assessed as reduction in LPS-induced destruction of alveolar structure at 10 to 20 mg/kg, ip pretreated for 30 mins followed by LPS challenge and measured after 48 hrs by H and E staining based histopathological analysis; format: functional, organism-based
# How it was run: as §1
# [25] = Toxicity in C57/BL6 mouse ALI model assessed as induction of destruction of alveolar structure at 20 mg/kg, ip measured after 48 hrs by H and E staining based histopathological analysis; format: organism-based; details: in vivo
# How it was run: (§6)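 Mice given 20 mg/kg i.p. without LPS, compared with controls; lung sections stained with hematoxylin and eosin for edema, hemorrhage, inflammatory cell infiltration and alveolar structure.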
# [26] = Toxicity in C57/BL6 mouse ALI model assessed as induction of inflammatory cell infiltration at 20 mg/kg, ip measured after 48 hrs by H and E staining based histopathological analysis; format: organism-based; details: in vivo
# How it was run: as §6
# [27] = Toxicity in C57/BL6 mouse ALI model assessed as mortality at 20 mg/kg, ip; format: organism-based; details: in vivo
# How it was run: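 Mice were given the compound at 20 mg/kg ip as solutions, with no LPS challenge. They were observed against an untreated control group, and lung sections were then stained with H&E to look for inflammation, hemorrhage, edema and alveolar damage.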
# [28] = Toxicity in C57/BL6 mouse ALI model assessed as induction of pro-inflammatory alterations at 20 mg/kg, ip measured after 48 hrs by H and E staining based histopathological analysis; format: organism-based; details: in vivo
# How it was run: as §6
# [29] = Toxicity in C57/BL6 mouse ALI model assessed as induction of alveolar hemorrhage at 20 mg/kg, ip measured after 48 hrs by H and E staining based histopathological analysis; format: organism-based; details: in vivo
# How it was run: as §6
# [30] = Toxicity in C57/BL6 mouse ALI model assessed as induction of lung edema at 20 mg/kg, ip measured after 48 hrs by H and E staining based histopathological analysis; format: organism-based; details: in vivo
# How it was run: as §6
# RAW264.7 [31] = assay: Inhibition of LPS-stimulated NFkappaB activation in mouse RAW264.7 cells assessed as reduction in p65 phosphorylation at 0.5 to 2 uM pretreated for 1 hr followed by LPS stimulation and measured after 30 mins by Western blot analysis; format: cell-based
# How it was run: as §5
smiles,measurement,setting,value
CCOc1ccc(/C=C/c2cc(OC)cc(OC)c2-c2cc(=O)c3cc(OC)ccc3o2)cc1,Activity,RAW264.7 [1],Non-Toxic
COc1cc(/C=C/c2ccc(OCc3ccccc3)cc2)c(-c2cc(=O)c3cc(Br)ccc3o2)c(OC)c1,Activity,RAW264.7 [1],Non-Toxic
COc1ccc(/C=C/c2cc(OC)cc(OC)c2-c2oc3ccc(F)cc3c(=O)c2O)cc1,Activity,Mus musculus [2],Active
same,inhibition,RAW264.7 [3],Active
same,Activity,RAW264.7 [4],Dose-dependent effect
same,IC50,RAW264.7 [4],1350 nM
same,Activity,RAW264.7 [5],Dose-dependent effect
same,IC50,RAW264.7 [5],1120 nM
same,Activity,RAW264.7 [6],Dose-dependent effect
same,IC50,RAW264.7 [6],1920 nM
same,Activity,RAW264.7 [7],Dose-dependent effect
same,Activity,RAW264.7 [8],Dose-dependent effect
same,Activity,RAW264.7 [9],Dose-dependent effect
same,inhibition,RAW264.7 [10],inactive
same,Activity,RAW264.7 [11],Non-Toxic
same,Activity,RAW264.7 [12],Non-Toxic
same,Activity,RAW264.7 [13],Non-Toxic
same,inhibition,RAW264.7 [14],Active
same,inhibition,RAW264.7 [15],Active
same,Activity,Mus musculus [16],Active
same,Activity,Mus musculus [17],inactive
same,Activity,Mus musculus [18],90%
same,Activity,Mus musculus [19],50%
same,Activity,Mus musculus [20],Active
same,Activity,Mus musculus [21],Active
same,Activity,Mus musculus [22],Active
same,Activity,Mus musculus [23],Active
same,Activity,Mus musculus [24],Active
same,Activity,[25],Non-Toxic
same,Activity,[26],Non-Toxic
same,Activity,[27],Non-Toxic
same,Activity,[28],Non-Toxic
same,Activity,[29],Non-Toxic
same,Activity,[30],Non-Toxic
same,inhibition,RAW264.7 [31],Active
COc1ccc(/C=C/c2cc(OC)cc(OC)c2-c2oc3ccc(Br)cc3c(=O)c2O)cc1,inhibition,RAW264.7 [3],Active
Oc1ccc(/C=C/c2cc(O)cc(O)c2)cc1,inhibition,RAW264.7 [3],Active
COc1ccc(/C=C/c2cc(OC)cc(OC)c2-c2cc(=O)c3cc(OC)ccc3o2)cc1,inhibition,RAW264.7 [3],Active
COc1ccc(/C=C/c2cc(OC)cc(OC)c2-c2oc3ccc(OC)cc3c(=O)c2O)cc1,inhibition,RAW264.7 [3],Active
same,Activity,RAW264.7 [4],Dose-dependent effect
same,IC50,RAW264.7 [4],1780 nM
same,Activity,RAW264.7 [5],Dose-dependent effect
same,IC50,RAW264.7 [5],2370 nM
same,Activity,RAW264.7 [6],Dose-dependent effect
same,IC50,RAW264.7 [6],5000 nM

# Source: ChEMBL document CHEMBL4393700, “Novel resveratrol-based flavonol derivatives: Synthesis and anti-inflammatory activity in vitro and in vivo” (Eur J Med Chem, 2019)
